Results: ChEMBL document CHEMBL1137494, “The antiviral drug ribavirin is a selective inhibitor of S-adenosyl-L-homocysteine hydrolase from Trypanosoma cruzi” (Bioorg Med Chem, 2007)

Assays:
[1] = biological target: Adenosylhomocysteinase (Homo sapiens) (UniProt P23526); experiment: Inactivation of human recombinant S-adenosyl-L-homocysteine hydrolase NAD+ form expressed in Escherichia coli JM109 at 100 uM
Method in brief: (§1)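 Enzyme (1 μM), fully reconstituted with NAD+, incubated with 100 μM ribavirin and 50 μM NAD+ in phosphate pH 7.2 at 37 °C; remaining hydrolytic activity (AdoHcy → Ado + Hcy, ADA-coupled, DTNB read at 412 nm, 22 °C) sampled over time; first-order inactivation rate constant.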

[2] = system: Trypanosoma cruzi; experiment: Inactivation of Trypanosoma cruzi recombinant S-adenosyl-L-homocysteine hydrolase NAD+ form expressed in Escherichia coli JM109 at 100 uM; method in brief: as §1
[3] = biological target: Adenosylhomocysteinase (Homo sapiens) (UniProt P23526); experiment: Inactivation of human recombinant S-adenosyl-L-homocysteine hydrolase NAD+ form expressed in Escherichia coli JM109 assessed as increase in fluorescence at 200 uM
Method in brief: (§2)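 NAD+-reconstituted enzyme (10 μM) incubated with 200 μM ribavirin plus 100 μM NAD+ in 50 mM phosphate pH 7.2, 1 mM EDTA at 37 °C; rise in NADH fluorescence (ex 340/em 450 nm) followed over time and fit to first-order relationship.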

[4] = system: Trypanosoma cruzi; experiment: Inactivation of Trypanosoma cruzi recombinant S-adenosyl-L-homocysteine hydrolase NAD+ form expressed in Escherichia coli JM109 assessed as increase in fluorescence at 200 uM; method in brief: as §2
[5] = system: Trypanosoma cruzi; experiment: Inactivation of Trypanosoma cruzi recombinant S-adenosyl-L-homocysteine hydrolase NADH form expressed in Escherichia coli JM109 assessed by measuring fluorescence
[6] = biological target: Adenosylhomocysteinase (Homo sapiens) (UniProt P23526); experiment: Binding to human recombinant S-adenosyl-L-homocysteine hydrolase NADH form expressed in Escherichia coli JM109
Method in brief: (§3)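 Apo-enzyme reconstituted with 1 mM NADH (pH 8.5, 12 h, 4 °C) and gel-filtration purified; 10 μM enzyme incubated with ribavirin 0-6 mM in 50 mM phosphate pH 7.2, 1 mM EDTA, 37 °C. Quenching of bound NADH fluorescence (ex 340/em 450 nm) fit to hyperbolic saturation model to give dissociation constant KR.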

[7] = system: Trypanosoma cruzi; experiment: Binding to Trypanosoma cruzi recombinant S-adenosyl-L-homocysteine hydrolase NADH form expressed in Escherichia coli JM109; method in brief: as §3
[8] = biological target: Adenosylhomocysteinase (Homo sapiens) (UniProt P23526); experiment: Ratio of kinact for human recombinant S-adenosyl-L-homocysteine hydrolase NAD+ form to KI for human recombinant S-adenosyl-L-homocysteine hydrolase NAD+
[9] = system: Trypanosoma cruzi; experiment: Ratio of kinact for Trypanosoma cruzi recombinant S-adenosyl-L-homocysteine hydrolase NAD form to KI for Trypanosoma cruzi recombinant S-adenosyl-L-homocysteine hydrolase NAD form

Sequence of Adenosylhomocysteinase (Homo sapiens) (P23526 2-432 limits assumed): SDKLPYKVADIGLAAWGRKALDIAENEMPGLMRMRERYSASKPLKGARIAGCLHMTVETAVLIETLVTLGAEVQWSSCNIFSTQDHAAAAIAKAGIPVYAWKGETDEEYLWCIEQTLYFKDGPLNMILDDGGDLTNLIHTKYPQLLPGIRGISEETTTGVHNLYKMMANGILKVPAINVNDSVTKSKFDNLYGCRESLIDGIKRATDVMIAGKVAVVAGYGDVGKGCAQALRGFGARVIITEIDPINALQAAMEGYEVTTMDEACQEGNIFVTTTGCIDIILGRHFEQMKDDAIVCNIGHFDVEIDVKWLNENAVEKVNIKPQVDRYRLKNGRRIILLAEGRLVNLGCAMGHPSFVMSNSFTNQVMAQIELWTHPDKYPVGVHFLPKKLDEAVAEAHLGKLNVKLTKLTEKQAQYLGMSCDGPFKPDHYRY

| SMILES | Activity [1] | Activity [2] | Fluorescence intensity [3] | Fluorescence intensity [4] | Activity [5] | KR [6] [µM] | KR [7] [µM] | Ratio [8] [M⁻¹ s⁻¹] | Ratio [9] [M⁻¹ s⁻¹] | Fluorescence intensity [5] [%] |
| --- | --- | --- | --- | --- | --- | --- | --- | --- | --- | --- |
| NC(=O)c1ncn([C@@H]2O[C@H](CO)[C@@H](O)[C@H]2O)n1 | Dose-dependent effect | Dose-dependent effect | 182000 | 227000 | 3.13 10^10/M | 407 | 586 | 0.56 | 3.92 |  |
| Nc1ncnc2c1ncn2[C@@H]1C=C[C@@H](O)[C@H]1O |  |  |  |  |  |  |  |  |  | 5.4 |
